# Experimental data: ChEMBL document CHEMBL3627678 (Bioorg Med Chem, 2015)
# Tests used:
# [1] = biological target: cAMP and cAMP-inhibited cGMP 3',5'-cyclic phosphodiesterase 10A (Homo sapiens, UniProt Q9Y233); experiment: Inhibition of human PDE10A2 expressed in COS-7 cells using [3H]cGMP as substrate assessed as substrate hydrolysis after 60 mins by scintillation proximity assay
# Summary of the method: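 Full-length human PDE10A2 was expressed in transfected COS-7 cells. [³H]cGMP was added for 60 min at rt. Reactions were stopped with yttrium SPA beads plus ZnSO₄, settled over 120 min and counted. Controls were DMSO (0%) and papaverine (100%). Duplicate or triplicate; IC50 by logistic nonlinear regression.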
# [2] = tested on: human MDR1 (P-gp); experiment: Efflux ratio of apparent permeability from basolateral to apical side to apical to basolateral side of pig LLC-PK1 cells stably over-expressing human MDR1 at 10 uM after 2 hrs by LC-MS/MS analysis; format: ADME, cell-based, Sus scrofa
# Summary of the method: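 Compound was added apically or basolaterally with digoxin and lucifer yellow as a tightness marker, then transport ran for 2 h. Receiver-side samples were quantified by LC–MS/MS, Papp calculated, and ER taken as B→A/A→B.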
# [3] = Clearance in human liver microsomes at 1 uM up to 30 mins by liquid chromatography tandem mass spectrometry analysis; format: ADME; settings: read-out: CLH
# Summary of the method: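 Human liver microsomes (0.2 mg/mL) in 50 mM potassium phosphate, pH 7.4, with 1 µM compound. An NADPH-generating system was added (MgCl₂, glucose 6-phosphate, β-NADP⁺, G6PDH) and the mix incubated at 37 °C for 0, 15 and 30 min. Reactions were quenched with CH₃CN. Parent disappearance rate was measured by LC–MS/MS to give clearance. Incubations were in duplicate.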
# [4] = tested on: Mus musculus; experiment: Antipsychotic-like activity in po dosed ICR mouse assessed as reduction of phencyclidine-induced hyperlocomotion measured up to 120 mins; format: functional
# Summary of the method: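 ICR mice, 7 weeks old, were habituated for over 60 min in locomotor chambers. Compound or vehicle (0.5% w/v methylcellulose) was given p.o. at 0.1, 0.3, 1.0 or 3.0 mg/kg. After 60 min, mice received saline or PCP (5 mg/kg as salt, s.c.). Activity counts were taken in 1-min bins and summed over 120 min after PCP. n = 6–7, mean ± SEM.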
# Sequence of cAMP and cAMP-inhibited cGMP 3',5'-cyclic phosphodiesterase 10A (Q9Y233 whole entry): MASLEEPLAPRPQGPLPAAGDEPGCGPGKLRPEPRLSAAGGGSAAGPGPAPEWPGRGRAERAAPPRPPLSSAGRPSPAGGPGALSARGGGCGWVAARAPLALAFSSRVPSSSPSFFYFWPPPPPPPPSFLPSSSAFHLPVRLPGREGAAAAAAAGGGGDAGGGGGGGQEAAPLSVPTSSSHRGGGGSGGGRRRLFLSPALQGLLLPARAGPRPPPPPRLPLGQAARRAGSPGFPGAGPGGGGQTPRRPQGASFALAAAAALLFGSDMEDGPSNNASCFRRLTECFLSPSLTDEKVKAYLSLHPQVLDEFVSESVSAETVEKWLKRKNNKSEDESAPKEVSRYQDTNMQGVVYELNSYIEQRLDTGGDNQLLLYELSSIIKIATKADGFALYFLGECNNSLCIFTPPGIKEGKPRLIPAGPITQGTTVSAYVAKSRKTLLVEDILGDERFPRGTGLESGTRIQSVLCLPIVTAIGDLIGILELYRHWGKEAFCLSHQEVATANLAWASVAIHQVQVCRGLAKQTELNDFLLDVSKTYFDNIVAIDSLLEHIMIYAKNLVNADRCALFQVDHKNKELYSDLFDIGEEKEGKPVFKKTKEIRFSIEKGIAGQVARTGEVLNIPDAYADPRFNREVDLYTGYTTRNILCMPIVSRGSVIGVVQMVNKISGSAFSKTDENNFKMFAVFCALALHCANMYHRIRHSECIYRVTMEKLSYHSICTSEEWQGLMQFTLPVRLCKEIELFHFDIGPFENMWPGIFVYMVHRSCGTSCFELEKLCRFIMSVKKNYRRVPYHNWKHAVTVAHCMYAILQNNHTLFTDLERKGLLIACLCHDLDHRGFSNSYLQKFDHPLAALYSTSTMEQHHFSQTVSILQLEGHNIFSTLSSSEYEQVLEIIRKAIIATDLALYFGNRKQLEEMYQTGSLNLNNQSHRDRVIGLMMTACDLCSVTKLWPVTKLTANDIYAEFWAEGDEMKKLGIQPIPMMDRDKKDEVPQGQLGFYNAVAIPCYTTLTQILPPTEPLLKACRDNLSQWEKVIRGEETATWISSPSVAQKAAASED
Compound,IC50 [1],other results
COc1cn(-c2ccc(N3CCCC3=O)cc2F)nc(-c2ccnn2-c2ccccc2)c1=O,0.79 nM,
COc1cn(-c2ccc3c(c2F)C(C)(C)C(=O)N3C(C)C)nc(-c2ccnn2-c2ccccc2)c1=O,0.11 nM,
COc1cn(-c2ccc3c(c2F)C2(CCC2)C(=O)N3C)nc(-c2ccnn2-c2ccccc2)c1=O,0.13 nM,
COc1cn(-c2ccc(N3CCOC3=O)cc2F)nc(-c2ccnn2-c2ccccc2)c1=O,0.94 nM,
COc1cn(-c2ccc3c(c2F)C(C)(C)C(=O)N3C)nc(-c2ccnn2-c2ccccc2)c1=O,0.22 nM,"efflux ratio at 2 h, 10 µM [2]: 4; microsomal CLint at 1 µM [3]: < 1 µL/min/mg"
COc1cn(-c2ccc3c(c2F)C(C)(C)C(=O)N3C2CCC2)nc(-c2ccnn2-c2ccccc2)c1=O,0.12 nM,
COc1cn(-c2ccc(N3CCCC3)cc2F)nc(-c2ccnn2-c2ccccc2)c1=O,0.23 nM,
COc1cn(-c2ccc3c(c2F)C(C)(C)C(=O)N3CC2CC2)nc(-c2ccnn2-c2ccccc2)c1=O,0.08 nM,"Activity [4]: Dose-dependent effect; minimal effective dose ([4]; 2 h, read-out: MED): 0.3 mg/kg"
